# pKi: −log10 of the molar value. Calls of active or inactive are those of the source. No cut-off for these calls is given here.
# Legend:
# Spleen [1] = assay: Biodistribution in ddY mouse spleen at 10 uCi/100 uL, iv after 2 mins by gamma counting; assay type: ADME, organism-based; settings: in vivo
# Stomach [2] = assay: Biodistribution in ddY mouse stomach at 10 uCi/100 uL, iv after 2 mins by gamma counting; assay type: ADME, organism-based; settings: in vivo
# Intestine [3] = assay: Biodistribution in ddY mouse intestine at 10 uCi/100 uL, iv after 2 mins by gamma counting; assay type: ADME, organism-based; settings: in vivo
# Method in brief: (§1)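 Normal female ddY mice (5 weeks, about 20 g; n = 4 per group) received radiotracer iv. Organs were removed and weighed at 2–120 min and counted in a γ-counter. Percent dose per gram of wet tissue was calculated against diluted aliquots of the injected material and reported as mean ± SD.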
# Lung [4] = assay: Biodistribution in ddY mouse lung at 10 uCi/100 uL, iv after 2 mins by gamma counting; assay type: ADME, organism-based; settings: in vivo
# Heart [5] = assay: Biodistribution in ddY mouse heart at 10 uCi/100 uL, iv after 2 mins by gamma counting; assay type: ADME, organism-based; settings: in vivo; method in brief: as §1
# Brain [6] = assay: Biodistribution in ddY mouse brain at 10 uCi/100 uL, iv after 15 mins by gamma counting; assay type: ADME, organism-based; settings: in vivo, 0.25 h; method in brief: as §1
# Blood [7] = assay: Biodistribution in ddY mouse blood at 10 uCi/100 uL, iv after 15 mins by gamma counting; assay type: ADME, organism-based; settings: in vivo, 0.25 h; method in brief: as §1
# Bone [8] = assay: Biodistribution in ddY mouse bone at 10 uCi/100 uL, iv after 15 mins by gamma counting; assay type: ADME, organism-based, Bone element; settings: in vivo, 0.25 h; method in brief: as §1
# Liver [9] = assay: Biodistribution in ddY mouse liver at 10 uCi/100 uL, iv after 15 mins by gamma counting; assay type: ADME, organism-based; settings: in vivo, 0.25 h
# Kidney [10] = assay: Biodistribution in ddY mouse kidney at 10 uCi/100 uL, iv after 15 mins by gamma counting; assay type: ADME, organism-based; settings: in vivo, 0.25 h
# Spleen [11] = assay: Biodistribution in ddY mouse spleen at 10 uCi/100 uL, iv after 15 mins by gamma counting; assay type: ADME, organism-based; settings: in vivo, 0.25 h
# Stomach [12] = assay: Biodistribution in ddY mouse stomach at 10 uCi/100 uL, iv after 15 mins by gamma counting; assay type: ADME, organism-based; settings: in vivo, 0.25 h
# Intestine [13] = assay: Biodistribution in ddY mouse intestine at 10 uCi/100 uL, iv after 15 mins by gamma counting; assay type: ADME, organism-based; settings: in vivo, 0.25 h; method in brief: as §1
# Lung [14] = assay: Biodistribution in ddY mouse lung at 10 uCi/100 uL, iv after 15 mins by gamma counting; assay type: ADME, organism-based; settings: in vivo, 0.25 h
# Heart [15] = assay: Biodistribution in ddY mouse heart at 10 uCi/100 uL, iv after 15 mins by gamma counting; assay type: ADME, organism-based; settings: in vivo, 0.25 h; method in brief: as §1
# Brain [16] = assay: Biodistribution in ddY mouse brain at 10 uCi/100 uL, iv after 30 mins by gamma counting; assay type: ADME, organism-based; settings: in vivo, 0.5 h; method in brief: as §1
# Blood [17] = assay: Biodistribution in ddY mouse blood at 10 uCi/100 uL, iv after 30 mins by gamma counting; assay type: ADME, organism-based; settings: in vivo, 0.5 h; method in brief: as §1
# Bone [18] = assay: Biodistribution in ddY mouse bone at 10 uCi/100 uL, iv after 30 mins by gamma counting; assay type: ADME, organism-based, Bone element; settings: in vivo, 0.5 h; method in brief: as §1
# Liver [19] = assay: Biodistribution in ddY mouse liver at 10 uCi/100 uL, iv after 30 mins by gamma counting; assay type: ADME, organism-based; settings: in vivo, 0.5 h
# Kidney [20] = assay: Biodistribution in ddY mouse kidney at 10 uCi/100 uL, iv after 30 mins by gamma counting; assay type: ADME, organism-based; settings: in vivo, 0.5 h
# Spleen [21] = assay: Biodistribution in ddY mouse spleen at 10 uCi/100 uL, iv after 30 mins by gamma counting; assay type: ADME, organism-based; settings: in vivo, 0.5 h
# Stomach [22] = assay: Biodistribution in ddY mouse stomach at 10 uCi/100 uL, iv after 30 mins by gamma counting; assay type: ADME, organism-based; settings: in vivo, 0.5 h
# Intestine [23] = assay: Biodistribution in ddY mouse intestine at 10 uCi/100 uL, iv after 30 mins by gamma counting; assay type: ADME, organism-based; settings: in vivo, 0.5 h; method in brief: as §1
# Lung [24] = assay: Biodistribution in ddY mouse lung at 10 uCi/100 uL, iv after 30 mins by gamma counting; assay type: ADME, organism-based; settings: in vivo, 0.5 h
# Heart [25] = assay: Biodistribution in ddY mouse heart at 10 uCi/100 uL, iv after 30 mins by gamma counting; assay type: ADME, organism-based; settings: in vivo, 0.5 h; method in brief: as §1
# Brain [26] = assay: Biodistribution in ddY mouse brain at 10 uCi/100 uL, iv after 60 mins by gamma counting; assay type: ADME, organism-based; settings: in vivo, 1 h; method in brief: as §1
# Blood [27] = assay: Biodistribution in ddY mouse blood at 10 uCi/100 uL, iv after 60 mins by gamma counting; assay type: ADME, organism-based; settings: in vivo, 1 h; method in brief: as §1
# Bone [28] = assay: Biodistribution in ddY mouse bone at 10 uCi/100 uL, iv after 60 mins by gamma counting; assay type: ADME, organism-based, Bone element; settings: in vivo, 1 h; method in brief: as §1
# Liver [29] = assay: Biodistribution in ddY mouse liver at 10 uCi/100 uL, iv after 60 mins by gamma counting; assay type: ADME, organism-based; settings: in vivo, 1 h
# Kidney [30] = assay: Biodistribution in ddY mouse kidney at 10 uCi/100 uL, iv after 60 mins by gamma counting; assay type: ADME, organism-based; settings: in vivo, 1 h
# Spleen [31] = assay: Biodistribution in ddY mouse spleen at 10 uCi/100 uL, iv after 60 mins by gamma counting; assay type: ADME, organism-based; settings: in vivo, 1 h
# Stomach [32] = assay: Biodistribution in ddY mouse stomach at 10 uCi/100 uL, iv after 60 mins by gamma counting; assay type: ADME, organism-based; settings: in vivo, 1 h
# Intestine [33] = assay: Biodistribution in ddY mouse intestine at 10 uCi/100 uL, iv after 60 mins by gamma counting; assay type: ADME, organism-based; settings: in vivo, 1 h; method in brief: as §1
# Lung [34] = assay: Biodistribution in ddY mouse lung at 10 uCi/100 uL, iv after 60 mins by gamma counting; assay type: ADME, organism-based; settings: in vivo, 1 h
# Heart [35] = assay: Biodistribution in ddY mouse heart at 10 uCi/100 uL, iv after 60 mins by gamma counting; assay type: ADME, organism-based; settings: in vivo, 1 h; method in brief: as §1
# Brain [36] = assay: Ratio of drug uptake in ddY mouse brain at 10 uCi/100 uL, iv after 2 mins to drug uptake in ddY mouse brain at 10 uCi/100 uL, iv after 60 mins; assay type: ADME, organism-based; settings: in vivo
# Method in brief: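 Normal female ddY mice (5 weeks, about 20 g) received the radiotracer iv, with groups of 4 per time point. At 2 and 60 min, brain and other organs were excised and weighed and counted in a γ-counter. %ID/g wet tissue was taken against diluted injectate aliquots. The ratio is brain %ID/g at 2 min divided by brain %ID/g at 60 min.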
# [37] = Partition coefficient, log D of the compound; assay type: physicochemical; settings: octanol/water
# Method in brief: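 Radiotracer partitioned between n-octanol and PBS: vortexed 3 min at room temperature, centrifuged 5 min at 3000 rpm. Weighed samples of the octanol (100 μL) and buffer (500 μL) layers were counted. log D is the log of the ratio of counts per gram, octanol versus PBS.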
# Brain [38] = assay: Biodistribution in ddY mouse brain at 10 uCi/100 uL, iv after 2 mins by gamma counting; assay type: ADME, organism-based; settings: in vivo; method in brief: as §1
# Blood [39] = assay: Biodistribution in ddY mouse blood at 10 uCi/100 uL, iv after 2 mins by gamma counting; assay type: ADME, organism-based; settings: in vivo; method in brief: as §1
# Bone [40] = assay: Biodistribution in ddY mouse bone at 10 uCi/100 uL, iv after 2 mins by gamma counting; assay type: ADME, organism-based, Bone element; settings: in vivo; method in brief: as §1
# Liver [41] = assay: Biodistribution in ddY mouse liver at 10 uCi/100 uL, iv after 2 mins by gamma counting; assay type: ADME, organism-based; settings: in vivo
# Kidney [42] = assay: Biodistribution in ddY mouse kidney at 10 uCi/100 uL, iv after 2 mins by gamma counting; assay type: ADME, organism-based; settings: in vivo
# [43] = Displacement of [125I]IMPY from amyloid beta (1 to 42) aggregate after 2 hrs by gamma counting
# Method in brief: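 Competition binding in 1 mL PBS (0.2 M, pH 7.4). Aggregated Aβ1-42 fibrils (60 nM final) with [125I]IMPY and inhibitor at 10^-5 to 10^-10 M, added in ethanol. Nonspecific binding was defined with 1 μM IMPY. Incubated 2 h at 37 °C with shaking, then vacuum-filtered through glass fibre filters and the bound fraction gamma-counted. IC50 was converted to Ki by Cheng-Prusoff; triplicate, mean ± SD.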
# Mus musculus [44] = species on record: Mus musculus; assay: Binding affinity to amyloid beta (1 to 42) aggregate in APP/PS1 transgenic C57BL/6 mouse brain after 1 hr by autoradiography; assay type: tissue-based; settings: C57BL6, tested as the 18F-labelled form
# Method in brief: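 Paraffin brain sections from 12-month-old male C57BL6-APP/PS1 mice, with wild-type male C57BL6 controls, were deparaffinized through xylene and graded ethanol, then held 30 min in PBS (0.2 M, pH 7.4). Sections were incubated 1 h at room temperature with radiotracer (5 μCi/100 μL), washed 3 min in 40% ethanol, rinsed in water, dried and exposed to an imaging plate overnight.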
# Mus musculus [45] = species on record: Mus musculus; assay: Binding affinity to amyloid beta (1 to 42) aggregate in APP/PS1 transgenic C57BL/6 mouse brain by Thioflavin S fluorescent staining assay; assay type: tissue-based; settings: C57BL6, tested as the 18F-labelled form
# Method in brief: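 The same Tg mouse sections used for autoradiography were stained with thioflavin S to locate plaques. Fluorescence was viewed by microscope: excitation 400–440 nm, dichroic 455 nm, long-pass 470 nm.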
# [46] = target: Amyloid-beta precursor protein (Homo sapiens) (UniProt P05067); assay: Binding affinity to amyloid beta (1 to 42) aggregate in Alzheimer disease patient brain by immunohistochemical staining using amyloid beta antibody; settings: tested as the 18F-labelled form
# Method in brief: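 Plaque presence and location in the AD patient temporal-lobe sections were confirmed by immunohistochemistry with monoclonal anti-Aβ1-42 antibody BC05.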
# Chain of Amyloid-beta precursor protein (Homo sapiens) (P05067 whole entry): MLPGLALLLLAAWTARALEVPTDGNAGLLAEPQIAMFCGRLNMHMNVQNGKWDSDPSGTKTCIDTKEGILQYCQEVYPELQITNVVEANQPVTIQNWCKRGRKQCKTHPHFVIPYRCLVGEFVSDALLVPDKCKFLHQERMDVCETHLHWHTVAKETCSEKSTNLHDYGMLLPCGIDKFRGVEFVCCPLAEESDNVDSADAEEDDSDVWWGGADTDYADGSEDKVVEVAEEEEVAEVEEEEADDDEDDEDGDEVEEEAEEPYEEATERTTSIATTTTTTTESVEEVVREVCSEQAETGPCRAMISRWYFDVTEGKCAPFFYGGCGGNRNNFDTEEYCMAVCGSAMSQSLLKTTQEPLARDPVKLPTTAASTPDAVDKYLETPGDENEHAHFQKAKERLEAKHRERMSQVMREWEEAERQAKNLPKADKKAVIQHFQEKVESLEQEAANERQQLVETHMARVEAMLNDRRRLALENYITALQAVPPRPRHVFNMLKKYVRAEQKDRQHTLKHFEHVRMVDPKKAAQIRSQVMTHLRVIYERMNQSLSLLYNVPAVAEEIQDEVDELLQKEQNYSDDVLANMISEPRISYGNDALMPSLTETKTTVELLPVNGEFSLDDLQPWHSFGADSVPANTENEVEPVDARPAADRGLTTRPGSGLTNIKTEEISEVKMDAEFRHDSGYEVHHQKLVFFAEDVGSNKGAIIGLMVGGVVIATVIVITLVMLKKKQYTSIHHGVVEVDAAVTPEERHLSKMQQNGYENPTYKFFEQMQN
compound,measurement,setting,value
CNc1ccc(/C=C/C(=O)/C=C/c2ccc(OCCOCCOCC[18F])cc2)cc1,Drug uptake,Spleen [1],5.39 % ID/g
same,Drug uptake,Stomach [2],3.26 % ID/organ
same,Drug uptake,Intestine [3],6.58 % ID/g
same,Drug uptake,Lung [4],12.19 % ID/g
same,Drug uptake,Heart [5],10.55 % ID/g
same,Drug uptake,Brain [6],1.89 % ID/g
same,Drug uptake,Blood [7],7.99 % ID/g
same,Drug uptake,Bone [8],2.93 % ID/g
same,Drug uptake,Liver [9],30.09 % ID/g
same,Drug uptake,Kidney [10],14.15 % ID/g
same,Drug uptake,Spleen [11],6.62 % ID/g
same,Drug uptake,Stomach [12],2.61 % ID/organ
same,Drug uptake,Intestine [13],12.82 % ID/g
same,Drug uptake,Lung [14],11.77 % ID/g
same,Drug uptake,Heart [15],7.64 % ID/g
same,Drug uptake,Brain [16],1.35 % ID/g
same,Drug uptake,Blood [17],4.68 % ID/g
same,Drug uptake,Bone [18],2.94 % ID/g
same,Drug uptake,Liver [19],19.24 % ID/g
same,Drug uptake,Kidney [20],11.51 % ID/g
same,Drug uptake,Spleen [21],5.44 % ID/g
same,Drug uptake,Stomach [22],1.93 % ID/organ
same,Drug uptake,Intestine [23],24.34 % ID/g
same,Drug uptake,Lung [24],7.43 % ID/g
same,Drug uptake,Heart [25],5.44 % ID/g
same,Drug uptake,Brain [26],1.27 % ID/g
same,Drug uptake,Blood [27],3.59 % ID/g
same,Drug uptake,Bone [28],2.54 % ID/g
same,Drug uptake,Liver [29],14.07 % ID/g
same,Drug uptake,Kidney [30],9.43 % ID/g
same,Drug uptake,Spleen [31],5.35 % ID/g
same,Drug uptake,Stomach [32],1.28 % ID/organ
same,Drug uptake,Intestine [33],26.26 % ID/g
same,Drug uptake,Lung [34],5.44 % ID/g
same,Drug uptake,Heart [35],5.14 % ID/g
same,Ratio,Brain [36],4.06
same,logD,[37],3.08
same,Drug uptake,Brain [38],5.15 % ID/g
same,Drug uptake,Blood [39],7.44 % ID/g
same,Drug uptake,Bone [40],2.97 % ID/g
same,Drug uptake,Liver [41],24.15 % ID/g
same,Drug uptake,Kidney [42],16.48 % ID/g
CN(C)c1ccc(/C=C/C(=O)/C=C/c2ccc(OCCOCCOCCF)cc2)cc1,pKi,[43],8.16
same,Activity,Mus musculus [44],Active
same,Activity,Mus musculus [45],Active
same,Activity,[46],Active
CNc1ccc(/C=C/C(=O)/C=C/c2ccc(OCCOCCOCCF)cc2)cc1,pKi,[43],8.07
same,Activity,Mus musculus [44],Active
same,Activity,Mus musculus [45],Active
same,Activity,[46],Active
